Compound activity deposited in PubChem BioAssay by Johns Hopkins Ion Channel Center.
MrgX1 PAM – human MrgX1 positive allosteric modulation, primary screen. MrgX1-HEK293, Fluo-4 calcium flux, FDSS; hits give high values. hit rate 0.63% among 310,000. Q96LB2. B-score at 10 µM. AID 588675;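 active = plate-corrected calcium response at least 3 library SD above typical, normal starting fluorescence, not activating the receptor alone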;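 note: compound read alongside a low EC10 to EC30 dose of BAM8-22 agonist; peak minus trough fluorescence over baseline measured at the second addition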
Target sequence (Q96LB2 whole entry, looked up): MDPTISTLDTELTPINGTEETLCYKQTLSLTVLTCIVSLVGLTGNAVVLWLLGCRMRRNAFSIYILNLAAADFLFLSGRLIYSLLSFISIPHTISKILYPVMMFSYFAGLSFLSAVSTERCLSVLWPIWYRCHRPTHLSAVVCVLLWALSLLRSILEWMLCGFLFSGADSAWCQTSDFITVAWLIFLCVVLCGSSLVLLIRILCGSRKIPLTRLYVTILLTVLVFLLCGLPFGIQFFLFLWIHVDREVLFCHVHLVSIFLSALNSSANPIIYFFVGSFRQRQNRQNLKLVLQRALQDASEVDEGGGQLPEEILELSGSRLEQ
RGS4 block – human RGS4 inhibition. hit rate 0.45% among 310,000. B-score at 10 µM. AID 463165. HEK293 M3R/RGS4 inducible, Fluo-4 calcium flux; hits give high values; triggered by carbachol at its EC20. P49798;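 active = B-score, a plate-corrected calcium signal, over three deviations above library mean, with baseline fluorescence within five deviations of library mean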;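 note: RGS4 expression induced by doxycycline in cells with stable M3 receptor; B-score is computed from the integrated fluorescence ratio over baseline after carbachol; higher B-score means a larger calcium signal and so more RGS4 inhibition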
Target sequence (P49798 whole entry, looked up): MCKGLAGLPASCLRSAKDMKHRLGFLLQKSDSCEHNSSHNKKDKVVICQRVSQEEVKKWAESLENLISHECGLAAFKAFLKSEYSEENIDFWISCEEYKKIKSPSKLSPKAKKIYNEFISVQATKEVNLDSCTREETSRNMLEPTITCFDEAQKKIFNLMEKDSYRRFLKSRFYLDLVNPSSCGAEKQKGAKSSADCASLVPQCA
RGS4 act – RGS4 potentiation or activation | HEK293 M3R/inducible RGS4, carbachol calcium flux Fluo4; hits give low values | B-score at 10 µM | hit rate 0.92% among 310,000;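 active = B-score of the integrated calcium signal more than 4 SD below the library mean, with starting fluorescence not abnormally high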;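 note: negative B-score means reduced calcium response which marks RGS4 activation or potentiation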
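test system = M3R-expressing HEK293 line, RGS4 induced by doxycycline | probe or stimulus = carbachol at ECmax as muscarinic agonist stimulus | timing = dye loading 30 min 37 °C, buffer rest 30 min RT | signal = calcium dye Fluo4 fluorescence | evaluation = B score from integrated fluorescence ratio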
MrgX1 ag – activates human MrgX1 receptor signaling; Q96LB2; MrgX1-HEK293 cells, Fluo-4 calcium fluorescence, agonist mode; hits give high values; B-score at 10 µM; hit rate 0.44% among 310,000; AID 588627;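 active = calcium response B-score plate-corrected fluorescence ratio at least 3 library SD, with starting fluorescence B-score inside 5 SD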
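Test system: HEK293 cells stably expressing human MrgX1 receptor; Input: fifteen thousand cells per well; Dosing: compound delivered in addition one of three; Schedule: overnight seeding, then 1 h dark dye loading; Technique: Fluo-4 NW calcium fluorescence; Measure: B-scored fluorescence response ratio; Controls: positive and negative controls per plate.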
MrgX1 antag – blocks BAM8-22 activation of human MrgX1 receptor | Q96LB2 | MRGX1-HEK293 calcium flux, Fluo-4, BAM8-22 antagonism; hits give low values | B-score at 10 µM | hit rate 1.3% among 310,000 | AID 588676;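 active = calcium-response B-score plate-corrected more than 3 library SD below zero, starting fluorescence within 5 deviations, no agonist response on first addition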;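 note: peak minus trough fluorescence over baseline after final BAM8-22 challenge near maximal dose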
Numbers without * were called inactive; i = inactive; nt = no result given; ! = not active in a repeat. An excerpt weighted towards active compounds, which were near 3.5% of everything screened.

SMILES	MrgX1 PAM	RGS4 block	RGS4 act	MrgX1 ag	MrgX1 antag
Clc1ccc(-c2csc(N/N=C/c3cccnc3)n2)c(Cl)c1	i	i	i	i	i
CN(C)c1ccc(C(C(=O)NC2CCCC2)N(Cc2cccnc2)C(=O)c2snc(C(N)=O)c2N)cc1 (configuration not stated)	i	i	i	i	-6.4*
Cc1ccc(C(=O)/C=C/c2ccccc2)o1	i	i	i	28*	i
CCN(CC)CC#CCC(O)(c1ccccc1)c1ccc(Br)cc1 (configuration not stated)	i	i	-7.8*	i	i
CN(C)c1cccc(C(=O)NNC(=O)NC2CCCCC2)c1	i	i	i	i	i
N/C(=N\OC(=O)C1CCCCC1)c1ccncc1	i	i	i	i	-4.5*
Cc1c(N=C(N)/N=C(\N)Nc2ccccc2)c(=O)n(-c2ccccc2)n1C	i	i	i	i	-4.6*
Cc1cc2ccc3ccccc3c2cc1CN(C)C	i	i	i	i	i
O=C(CCCCCNc1nc(=S)[nH]c2ccccc12)NCCc1ccc(Cl)cc1	9.7*	i	i	i	i
CC(=O)Nc1ccc(NS(=O)(=O)c2cc(-c3n[nH]c(=O)c4ccccc34)ccc2C)cc1	i	i	i	i	i
O=C(Nc1cccc(F)c1)C1CCCN1C(=O)OCc1ccccc1 (configuration not stated)	i	i	i	i	i
CSC1=C(C#N)C(c2ccccc2Cl)C2=C(N1)c1ccccc1C2=O (configuration not stated)	i	i	i	32*	i
COc1ccc2nc(C)cc(Nc3ccc(C)cc3)c2c1	i	i	i	i	i
CC(C)(C)OC(=O)NCCCC1=CC2=CC(=O)C(C)(OC(=O)c3ccc(Cl)nc3)C(=O)C2=CO1 (configuration not stated)	i	i	i	i	-5*
CCN(CC)S(=O)(=O)c1ccc2oc(C(=O)O)c(C)c2c1	i	i	i	i	i
CN(C)S(=O)(=O)N1CCc2ccc(NC(=O)c3ccc(C(F)(F)F)cc3)cc2C1	i	i	i	i	i
CCN1C(=O)[C@H]2[C@@H](c3ccc(-c4ccc(C(C)=O)cc4)c(OC)c3)N[C@@](Cc3ccccc3)(C(=O)OC)[C@H]2C1=O	i	i	i	i	i
Cc1csc(SCC(=O)NCc2cccc(Cl)c2)n1	i	i	i	i	i
COc1cc(/C=N\N=C2/SC(CC(=O)O)C(=O)N2c2ccc(O)cc2)ccc1O (configuration not stated)	i	i	i	i	-8.2*
O=C(Cn1c(NCCCO)nc2ccccc21)c1ccc(Cl)cc1Cl	i	i	i	i	i
Cc1cc(N2CCCC2)ccc1NC(=O)COc1cccc(C(F)(F)F)c1	i	i	i	i	i
CCn1c(CC(=O)Nc2ccc(C)cc2)nnc1SCC(=O)NCCc1ccccc1	i	i	i	i	-5.5*
Cc1ccc(S(=O)(=O)c2c(COC(=O)c3ccccc3Cl)c(-c3ccccc3)nn2C)cc1	i	i	i	i	i
CC(=O)c1c(C)[nH]c(C(=O)Nc2ccc(C)cc2Br)c1C	i	i	i	i	i
CCOc1cc2c(cc1OC)C(NC(=O)c1ccco1)CC2=O (configuration not stated)	i	i	i	i	i
SMILES	MrgX1 PAM	RGS4 block	RGS4 act	MrgX1 ag	MrgX1 antag
COc1cc(N(C(=O)Cc2cccs2)C(C(=O)NC2CCCCC2)c2ccc(C)cc2)ccc1-n1cnnn1 (configuration not stated)	i	i	i	i	-6.3*
CCn1c(CCCOc2ccc(Cl)cc2Cl)n[nH]c1=S	i	i	i	i	i
c1cc2c3c(cccc3c1)NC1(CCC3(CC1)Nc1cccc4cccc(c14)N3)N2	7*	i	-8.2*	i	i
O=C1Nc2cc(C(=O)N3CCOCC3)ccc2S/C1=C\c1ccccc1	i	i	i	i	i
O=C(COc1ccc(S(=O)(=O)N2CCOCC2)cc1Cl)NCc1ccccn1	i	i	i	i	i
CCN(CC)CCNC(=O)C1c2ccccc2Oc2ccccc21	i	i	-7.2*	i	i
CCCN1C(=O)/C(=C/c2ccc(C)s2)SC1=Nc1ccc(OC)cc1	i	i	i	i	i
CN1CCC(N(C)CC(=O)Nc2ccc3c(c2)OC(F)(F)O3)CC1	i	i	-7.4*	i	i
C/C(=N\NC(=O)c1ccc(Cn2cc([N+](=O)[O-])cn2)o1)c1cccc(NC(=O)C(C)C)c1	i	i	i	i	-5.6*
C=CCNc1nc(Nc2ccc(-c3nc4ccccc4o3)cc2)nc(N2CCOCC2)n1	i	i	-7.1*	i	i
CCOC(=O)c1c(-c2ccccc2)nnn1-c1nc(OCC)nc(N2CCCCC2)n1	i	i	-8.7*	i	i
COc1ccc(C(=O)NC(=S)NNC(=O)c2ccccc2C)cc1	i	i	i	62*	i
COc1ccccc1/C=C/C(=O)OCC(=O)NCc1ccco1	i	i	i	i	i
COc1ccc(NC(=O)NNC(=O)C(C)Oc2ccc3ccccc3c2)cc1OC (configuration not stated)	i	i	i	i	i
COc1ccc(CCN2C(=O)CSC2=Nc2ccc(C(C)C)cc2)cc1OC	i	i	-7.2*	i	i
Cc1cnc(NC(=O)C2CC(=O)N(c3cccc(Cl)c3)C2)s1 (configuration not stated)	i	i	i	i	i
Cc1c(Cl)cccc1-n1c(SCC(=O)NCc2ccccc2Cl)nnc1-c1ccncc1	i	i	i	i	i
COC(=O)C1CCN(C(=O)COC(=O)CSc2ccc(C(N)=O)cc2[N+](=O)[O-])CC1	i	i	i	i	-6.4*
COc1ccccc1NC(=O)CCCC(=O)OCC(F)(F)C(F)F	i	i	i	i	-6.2*
CCCCNC(=O)c1sc(=S)n2c1[nH]c(=O)c1ccccc12	i	i	i	63*	i
COc1ccccc1-n1c(-c2ccccc2)c[n+]2c1CCc1ccccc1-2	i	i	-7.9*!	i	i
COc1ccc(C(=O)NC2CC2)cc1OC1CCN(Cc2ccc(F)c(F)c2)CC1	i	i	i	i	i
CC(OC(=O)c1cc2sccc2n1C)C(=O)NCc1ccco1 (configuration not stated)	i	i	i	i	i
Cc1ccc(C(=O)NCCc2nnc3ccc(SCC(=O)N4CCCCC4)nn23)cc1	i	i	i	i	i
Cc1ccc(N2CCN(S(=O)(=O)c3ccc4c(c3)NC(=O)C(C)C(=O)N4)CC2C)cc1 (configuration not stated)	i	i	i	i	-7.6*
